Here are results for four compounds from publication PMC12401638 (Drug Testing and Analysis, 2025).

One data set addresses CB1 (Homo sapiens, UniProt P21554). Kind of data set: cell-based. It counts as cell-based.
For data set [1], the target named is T1, CB2 (Homo sapiens, UniProt P34972). The experiment in a line: cell-based. Format: cell-based.
Data set [2] can be described thus: Metabolite identification by human liver microsome incubation and LC-QTOF-MS. It counts as in vitro ADME. The conditions noted are these: HLM incubation 37°C, 2 h. Summed up: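 Pooled human liver microsomes (50 donors, 20 mg/mL stock) with NADPH (10 mM stock) in 100 mM phosphate buffer, pH 7.4, 10 mM MgCl2. Controls: buffer only, and buffer plus NADPH without microsomes. Microsomal samples run in duplicate. Incubated 2 h at 37°C, quenched with acetonitrile, centrifuged, supernatant partly dried and filtered. Analysed by LC-QTOF-MS with an ammonium formate (10 mM, pH 3) / MeOH:ACN gradient.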
(Liver microsomes are vesicles of endoplasmic reticulum, rich in cytochrome P450 enzymes.)

The test system of the next data set is neuropathic pain. The conditions noted are these: mouse model for neuropathic pain; cited from earlier work.
In data set [3] the target is T1, CB2. Particulars: [35S]GTPγS, cAMP and βarr2 recruitment assay; cited from earlier work. On the technique in general: Binding of GTPγS marks nucleotide exchange on a G protein.
The test system of data set [4] is both cannabinoid receptors. Particulars: cited from earlier work.

Each structure is given as a SMILES string. Like-named read-outs stand apart in the source and are kept apart here.

CB1, sequence (P21554 whole entry): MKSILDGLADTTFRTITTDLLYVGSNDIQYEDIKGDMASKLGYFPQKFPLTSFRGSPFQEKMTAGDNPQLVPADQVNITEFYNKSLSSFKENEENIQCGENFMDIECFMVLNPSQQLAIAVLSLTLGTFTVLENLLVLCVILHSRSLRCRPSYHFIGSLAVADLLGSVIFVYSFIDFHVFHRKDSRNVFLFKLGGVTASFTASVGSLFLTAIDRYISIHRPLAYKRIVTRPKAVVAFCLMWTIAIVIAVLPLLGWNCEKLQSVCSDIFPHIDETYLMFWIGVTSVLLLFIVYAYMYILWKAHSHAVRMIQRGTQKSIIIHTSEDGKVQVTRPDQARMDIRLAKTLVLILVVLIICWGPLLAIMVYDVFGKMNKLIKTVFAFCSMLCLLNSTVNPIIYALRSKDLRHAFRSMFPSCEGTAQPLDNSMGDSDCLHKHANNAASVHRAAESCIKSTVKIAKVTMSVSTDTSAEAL
CB1, sequence (P32121 whole entry partner): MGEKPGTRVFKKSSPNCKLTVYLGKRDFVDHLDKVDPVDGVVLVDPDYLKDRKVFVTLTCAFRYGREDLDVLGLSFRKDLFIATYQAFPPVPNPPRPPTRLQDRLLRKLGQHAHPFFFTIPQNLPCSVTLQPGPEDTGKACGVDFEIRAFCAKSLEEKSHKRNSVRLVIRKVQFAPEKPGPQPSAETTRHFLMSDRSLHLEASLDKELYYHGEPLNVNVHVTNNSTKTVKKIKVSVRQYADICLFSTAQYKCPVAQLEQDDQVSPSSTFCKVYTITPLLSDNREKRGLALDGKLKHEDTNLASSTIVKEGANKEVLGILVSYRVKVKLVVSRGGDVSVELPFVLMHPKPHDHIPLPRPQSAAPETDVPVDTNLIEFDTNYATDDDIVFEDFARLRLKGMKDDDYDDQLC
T1 sequence (P34972 whole entry): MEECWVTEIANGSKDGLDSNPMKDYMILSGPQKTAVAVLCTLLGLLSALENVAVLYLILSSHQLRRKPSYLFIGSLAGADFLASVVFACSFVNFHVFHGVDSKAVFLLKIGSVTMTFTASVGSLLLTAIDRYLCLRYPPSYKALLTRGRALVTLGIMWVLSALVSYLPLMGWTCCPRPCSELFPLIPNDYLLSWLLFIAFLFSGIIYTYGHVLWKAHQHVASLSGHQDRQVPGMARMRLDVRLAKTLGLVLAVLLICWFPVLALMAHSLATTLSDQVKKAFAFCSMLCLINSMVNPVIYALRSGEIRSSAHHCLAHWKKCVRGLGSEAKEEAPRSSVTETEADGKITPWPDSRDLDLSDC
T1 sequence (P32121 whole entry partner): as the sequence (P32121 whole entry partner) above

Take `Cc1c(Br)cn(Cc2ccc(F)cc2)c(=O)c1NC(=O)C1CCCCC1` [CH‐FUBBMPDORA, N‐[5‐bromo‐1‐(4‐fluorobenzyl)‐4‐methyl‐2‐oxo‐1,2‐dihydropyridin‐3‐yl)cyclohexanecarboxamide]: the EC50 on CB1 was 3780 nM; at CB2 [1] it was 4270 nM. Also, the “number of metabolites identified” value in data set [2] is reported as “Four”. The “Area (LC-QTOF-MS peak area)” value in data set [2] (with NADPH) was 5.68e + 05.
As for `Cc1c(Br)cn(Cc2ccc(F)cc2)c(=O)c1NC(=O)C1CCCCCC1` [C2, N‐(5‐bromo‐1‐(4‐fluorobenzyl)‐4‐methyl‐2‐oxo‐1,2‐dihydropyridin‐3‐yl)cycloheptanecarboxamide], at CB1, the “CB1 activity compared with CH-FUBBMPDORA” value is “more active than CH‐FUBBMPDORA”. Besides, the “CB2 receptor activation potential compared with CH-FUBBMPDORA” value on CB2 [1] is “almost identical and equally weak”. Moreover, the antinociceptive activity result in the data set with neuropathic pain is “displayed antinociceptive activity”. Also, the “activation potential at CB2” value at CB2 [3] is listed as “(very) limited activation potential”.
Turning to `Cc1c(Br)cn(Cc2ccc(F)cc2)c(=O)c1C(=O)NC1CCCCCC1` [B2, 5‐bromo‐N‐cycloheptyl‐1‐(4‐fluorobenzyl)‐4‐methyl‐2‐oxo‐1,2‐dihydropyridine‐3‐carboxamide], the “activity and affinity at both cannabinoid receptors” value in data set [4] was “nanomolar activity and affinity”.
Consider `CCCCCn1cc(C(=O)c2cccc3ccccc23)c2ccccc21` [JWH‐018], for which the “E max (%) (95% CI), CB1, relative to CP55,940 (100%)” value on CB1 is 378 (348–409) %. Further, the EC50 on CB1 (read-out: EC 50 (nM) (95% CI), CB1) was found to be 14.3 nM; on CB2 [1] (read-out: EC 50 (nM) (95% CI), CB2), 4.36 nM. Besides, the “E max (%) (95% CI), CB2, relative to CP55,940 (100%)” value on CB2 [1] is recorded as 63.2 (55.8–70.9) %.
